Series [1] concerns the target NAD-dependent histone deacetylase SIR2 (Saccharomyces cerevisiae S288c) (UniProt P06700). Description: In vitro inhibition of sirtuin 2 was evaluated using yeast whole cell lysates at 75 uM; values are per cent of control.
The next series deals with Saccharomyces cerevisiae. Nature of the series: Toxicity against Saccharomyces cerevisiae assessed as growth inhibition in complete medium.
The target of series [2] is NAD-dependent histone deacetylase SIR2 (Saccharomyces cerevisiae S288c) (UniProt P06700). Description: Sirtuin 2 inhibitory activity and was reported as minimum growth-stimulating concentration in Saccharomyces cerevisiae. A digest of the protocol:
(§1)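 Telomeric-silencing growth assay in S. cerevisiae UCC2210 (adh4::URA3-TEL VII-L), ca. 13 500 cells/well, in synthetic complete medium lacking uracil. Compound at 150 μM to 73 nM final, DMSO ≤2%, 30 °C for about 40–48 h. OD660 read, initial background subtracted. MGC is the concentration giving 10% of the reference maximal growth. Triplicate, ±1 SD.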

Series [3] has the same target. Nature of the series: Selectivity index was reported as the ratio of the MGC to IC50 value.
Series [4] can be described thus: Half-life period was determined. Type of series: ADME. The method in brief:
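Hydrolysis followed by HPLC at 280 nm. 100 μM compound, made from 30 mM DMSO stock, in complete medium lacking uracil (pH 4.2-4.3, unadjusted). Half-life derived from the pseudo-first-order hydrolysis rate constant.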

Series [5] deals with NAD-dependent histone deacetylase SIR2 (Saccharomyces cerevisiae S288c) (UniProt P06700). Description: Tested for Sir2 inhibitory activity and was reported as minimum growth-stimulating concentration in Saccharomyces cerevisiae. The method in brief: as §1
NAD-dependent histone deacetylase SIR2 (Saccharomyces cerevisiae S288c), sequence (P06700 whole entry): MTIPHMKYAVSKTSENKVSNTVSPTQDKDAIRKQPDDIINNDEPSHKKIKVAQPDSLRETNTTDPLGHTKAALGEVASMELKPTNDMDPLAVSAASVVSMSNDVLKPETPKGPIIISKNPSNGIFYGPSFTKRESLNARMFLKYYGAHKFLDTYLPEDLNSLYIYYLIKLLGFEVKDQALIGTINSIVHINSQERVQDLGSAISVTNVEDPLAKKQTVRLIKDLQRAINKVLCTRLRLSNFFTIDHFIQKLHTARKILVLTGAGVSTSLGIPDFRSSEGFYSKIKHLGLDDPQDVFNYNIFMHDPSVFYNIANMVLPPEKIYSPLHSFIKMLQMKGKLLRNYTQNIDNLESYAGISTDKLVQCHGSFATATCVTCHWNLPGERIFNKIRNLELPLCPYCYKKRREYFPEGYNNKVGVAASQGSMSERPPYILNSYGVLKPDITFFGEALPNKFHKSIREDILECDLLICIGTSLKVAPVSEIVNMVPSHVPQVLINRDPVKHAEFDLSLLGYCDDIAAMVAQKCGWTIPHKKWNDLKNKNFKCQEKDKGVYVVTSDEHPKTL
Series [6] shares this target. Nature of the series: Tested for Sirtuin 2 inhibitory activity and was reported as minimum growth-stimulating concentration in Saccharomyces cerevisiae. The method in brief: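 Cell-based telomeric silencing read-out in yeast strain UCC2210 (Mata ppr1 adh4::URA3-TEL VII-L), about 13 500 cells per well, grown in synthetic complete medium lacking uracil. Compounds tested at 150 µM to 73 nM, with at most 2% DMSO. Incubation at 30 °C for about 40–48 h. Growth read as OD660 minus initial background. MGC is the concentration giving 10% of reference maximal growth. Triplicate, ±1 SD.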

`NC(=O)CCc1c(O)ccc2ccccc12` gave a residual activity in series [1] of 80%. Moreover, at Saccharomyces cerevisiae, the IC50 was determined as 125 µM. Moreover, the MGC in series [2] came to 0.79 µM. The SI in series [3] was determined as 158.

With `COc1ccc2c3c(ccc2c1)OC(=O)CC3`, the residual activity in series [1] came out at 84%. In addition, the half-maximal inhibitory concentration (IC50) at Saccharomyces cerevisiae worked out at 73 µM. The MGC in series [2] was found to be 13.8 µM. For the same compound, in series [3], the SI stood at 5.

On to `O=C1CCc2c(ccc3cc(O)ccc23)O1`, for which the residual activity in series [1] came out at 85%. The IC50 at Saccharomyces cerevisiae is at least 150 µM. Besides, the MGC in series [2] stood at 38 µM. Also, the SI in series [3] is over 39.

As to `O=C1CCc2c(c(OCc3ccccc3)cc3ccccc23)O1`, the residual activity in series [1] was 17%. Also, on Saccharomyces cerevisiae, the IC50 turned out to be 27 µM. In series [2], the MGC was determined as 0.97 µM. For the same compound, the SI in series [3] was determined as 29.

As to `COc1cc2c(c3ccccc13)CCC(=O)O2`, the IC50 on Saccharomyces cerevisiae worked out at 44 µM. This compound yielded an MGC in series [2] of 1.8 µM. The SI in series [3] worked out at 24.

Take `O=C1CCc2c(c(O)cc3ccccc23)O1`: the IC50 at Saccharomyces cerevisiae amounted to 111 µM. The same compound returned an MGC in series [2] of 0.69 µM. In addition, the SI in series [3] worked out at 161.

Take `O=C1CCc2c(ccc3ccccc23)N1`: the residual activity in series [1] amounted to 92%. Also, at Saccharomyces cerevisiae, the IC50 is at least 150 µM. The compound further had an MGC in series [2] of over 150 µM. Further, in series [4], the T1/2 result is recorded as “No hydrolysis obsd”.

Compound `O=C1CCc2ccc3ccccc3c2O1` yielded a residual activity in series [1] of 87%. The IC50 on Saccharomyces cerevisiae was 65 µM. In series [2], this compound showed an MGC of 2.4 µM. Further, the half-life in series [4] was 414 min. Also, the SI in series [3] amounted to 27.

For the compound `O=C1CCc2c(ccc3ccccc23)S1`, the IC50 at Saccharomyces cerevisiae is 25 µM. In series [2], this compound had an MGC of over 150 µM. Besides, in series [4], the half-life was 780 min.

As to `CCOC(=O)C1Cc2c(ccc3ccccc23)OC1=O` (configuration not stated), in series [1], the residual activity is 66%. In addition, the IC50 on Saccharomyces cerevisiae was at least 150 µM. Further, in series [2], the MGC was over 150 µM.

Turning to `CNC(=O)CCc1c(O)ccc2ccccc12`, the IC50 at Saccharomyces cerevisiae is at least 150 µM. In series [2], this compound registered an MGC of 5.8 µM. Moreover, the SI in series [3] is over 26.

For `O=C(O)CCc1c(O)ccc2ccccc12`, in series [1], the residual activity is 87%. Further, the IC50 at Saccharomyces cerevisiae was at least 150 µM. This compound also came in with an MGC in series [2] of over 150 µM.

Compound `O=c1ccc2ccccc2o1` registered an MGC in series [5] of over 150 µM. Also, the residual activity in series [1] was determined as 74%.

Compound `O=C1CCc2ccccc2O1` gave a residual activity in series [1] of 15%. The same compound displayed an MGC in series [2] of 0.85 µM.

As for `O=C1OC(=O)c2cccc3cccc1c23`, the residual activity in series [1] was 94%. For the same compound, in series [2], the MGC is over 150 µM.

`O=C1CCCc2c(ccc3ccccc23)O1` returned a residual activity in series [1] of 82%. The IC50 at Saccharomyces cerevisiae worked out at 12 µM. Besides, the MGC in series [2] was over 150 µM. The compound also showed a half-life in series [4] of 2970 min.

In series [1], `COC(=O)CCc1c(O)ccc2ccccc12` showed a residual activity of 75%. Further, the MGC in series [2] worked out at 5.2 µM.

In turn, `COc1ccc2ccc3c(c2c1)CCC(=O)O3` returned an MGC in series [2] of over 150 µM.

Regarding `O=C1CCc2c(ccc3c(O)cccc23)O1`, the IC50 at Saccharomyces cerevisiae was at least 150 µM. The MGC in series [2] amounted to 16 µM. For the same compound, the SI in series [3] is over 107.

For `O=C1CCc2c(c3oc(=O)ccc3c3ccccc23)O1`, the MGC in series [5] amounted to 5.1 µM. Further, the residual activity in series [1] was 83%. The IC50 on Saccharomyces cerevisiae is at least 150 µM. For the same compound, the SI in series [3] is over 29.

With `OCCCc1c(O)ccc2ccccc12`, the residual activity in series [1] turned out to be 88%. At Saccharomyces cerevisiae, the IC50 was at least 150 µM. The compound also gave an MGC in series [2] of over 150 µM.

Take `O=C1CC(c2ccccc2)c2c(ccc3ccccc23)O1` (configuration not stated): the residual activity in series [1] is 90%. Besides, the MGC in series [2] was over 150 µM.

In series [1], `O=C1CCc2c(ccc3ccccc23)O1` [SPLITOMICIN] displayed a residual activity of 66%. In series [6], this compound showed an MGC of 0.49 µM. For the same compound, the half-life in series [4] was 450 min.

In series [1], `C=CCC1Cc2c(ccc3ccccc23)OC1=O` (configuration not stated) returned a residual activity of 86%. Moreover, in series [2], the MGC is over 150 µM.

Take `O=C1Cc2c(ccc3ccccc23)O1`: the IC50 on Saccharomyces cerevisiae turned out to be 59 µM. The compound also gave an MGC in series [2] of over 150 µM. Moreover, the half-life in series [4] was 732 min.

`O=C1CCc2c(ccc3ccc4c(c23)CCC(=O)O4)O1`: the IC50 on Saccharomyces cerevisiae was at least 150 µM. The compound also came in with an MGC in series [2] of over 150 µM.

For `O=C1Cc2ccccc2O1`, the residual activity in series [1] was determined as 89%. Further, the IC50 on Saccharomyces cerevisiae is at least 150 µM. Moreover, the MGC in series [2] was 24 µM. Further, the SI in series [3] is over 6.

In turn, `O=C1CCc2c(c3c(c4ccccc24)CCC(=O)O3)O1` displayed a residual activity in series [1] of 80%. Moreover, the IC50 on Saccharomyces cerevisiae was determined as 89 µM. In series [2], this compound came in with an MGC of 4.9 µM. Besides, in series [3], the SI was 18.

As to `COc1cc2ccccc2c2c1OC(=O)CC2`, the IC50 on Saccharomyces cerevisiae was 128 µM. In addition, the MGC in series [2] is 1.5 µM. Further, in series [3], the SI turned out to be 85.

`O=C1CCc2c(cc(O)c3ccccc23)O1` had an MGC in series [2] of 11 µM.

As for `O=C1CCc2c(ccc3c4c(ccc23)OC(=O)CC4)O1`, the residual activity in series [1] amounted to 87%. Further, the MGC in series [2] was over 150 µM.

On to `O=C1CCc2ccc3c(O)cccc3c2O1`, for which the IC50 at Saccharomyces cerevisiae is at least 150 µM. The MGC in series [2] was determined as 21 µM. The SI in series [3] is over 7.

As for `O=C1CCc2c(ccc3ccc(O)cc23)O1`, the IC50 on Saccharomyces cerevisiae worked out at 134 µM. The compound further gave an MGC in series [2] of 48 µM. Also, the SI in series [3] was determined as 3.

As for `O=C(COc1cccc2ccccc12)ON1C(=O)CCC1=O`, the IC50 at Saccharomyces cerevisiae is at least 150 µM. The compound also registered an MGC in series [2] of over 150 µM.

In the case of `CC(C)CC1Cc2c(ccc3ccccc23)OC1=O` (configuration not stated), in series [2], the MGC was over 150 µM.

For `CC(C)(C)OC(=O)NCCOCCOc1cc2ccccc2c2c1OC(=O)CC2`, the IC50 on Saccharomyces cerevisiae was found to be 86 µM. This compound returned an MGC in series [2] of 6.4 µM. Also, the SI in series [3] stood at 13.

In series [1], `O=C1CCc2cc3ccccc3cc2O1` came in with a residual activity of 85%. Moreover, the IC50 at Saccharomyces cerevisiae was at least 150 µM. In series [2], this compound returned an MGC of 15 µM. Besides, the SI in series [3] worked out at 10.

In series [2], `COc1cccc2c3c(ccc12)OC(=O)CC3` came in with an MGC of 5.5 µM.

As to `O=C1CCCc2c1ccc1ccccc21`, the IC50 at Saccharomyces cerevisiae was 81 µM. In series [2], the MGC is over 150 µM.

In the case of `O=c1ccc2c(ccc3ccccc32)o1`, the residual activity in series [1] stood at 73%. The IC50 on Saccharomyces cerevisiae was 86 µM. The same compound registered an MGC in series [2] of over 150 µM. Moreover, the half-life in series [4] is over 6000 min.

For `CC1Cc2c(ccc3ccccc23)OC1=O` (configuration not stated), the residual activity in series [1] stood at 94%. The IC50 at Saccharomyces cerevisiae stood at 52 µM. Also, the MGC in series [2] turned out to be 5.4 µM. Besides, the SI in series [3] came to 10.

For `CCN(CC)C(=O)CCc1c(O)ccc2ccccc12`, the residual activity in series [1] came to 88%. Also, the IC50 at Saccharomyces cerevisiae came out at 125 µM. Also, the MGC in series [2] is over 150 µM.

The term residual activity denotes the signal under treatment as a percentage of the control signal. High values mean a small loss of activity, low ones a large loss of activity. The IC50 is the midpoint of a concentration-inhibition curve. The half-life is how long it takes for the measured level to halve.

Source of the values: ChEMBL document CHEMBL1148278 (J Med Chem, 2004).
